Test results taken from ChEMBL document CHEMBL2417369, “Synthesis and evaluation of heteroaryl substituted diazaspirocycles as scaffolds to probe the ATP-binding site of protein kinases” (Bioorg Med Chem, 2013).

Tests used:
[1] = target: T1, Cytoplasmic tyrosine-protein kinase BMX (Homo sapiens) (UniProt P51813); assay: Inhibition of BMX (unknown origin) at 30 uM by microfluidic mobility shift assay relative to control
T1 sequence (whole entry): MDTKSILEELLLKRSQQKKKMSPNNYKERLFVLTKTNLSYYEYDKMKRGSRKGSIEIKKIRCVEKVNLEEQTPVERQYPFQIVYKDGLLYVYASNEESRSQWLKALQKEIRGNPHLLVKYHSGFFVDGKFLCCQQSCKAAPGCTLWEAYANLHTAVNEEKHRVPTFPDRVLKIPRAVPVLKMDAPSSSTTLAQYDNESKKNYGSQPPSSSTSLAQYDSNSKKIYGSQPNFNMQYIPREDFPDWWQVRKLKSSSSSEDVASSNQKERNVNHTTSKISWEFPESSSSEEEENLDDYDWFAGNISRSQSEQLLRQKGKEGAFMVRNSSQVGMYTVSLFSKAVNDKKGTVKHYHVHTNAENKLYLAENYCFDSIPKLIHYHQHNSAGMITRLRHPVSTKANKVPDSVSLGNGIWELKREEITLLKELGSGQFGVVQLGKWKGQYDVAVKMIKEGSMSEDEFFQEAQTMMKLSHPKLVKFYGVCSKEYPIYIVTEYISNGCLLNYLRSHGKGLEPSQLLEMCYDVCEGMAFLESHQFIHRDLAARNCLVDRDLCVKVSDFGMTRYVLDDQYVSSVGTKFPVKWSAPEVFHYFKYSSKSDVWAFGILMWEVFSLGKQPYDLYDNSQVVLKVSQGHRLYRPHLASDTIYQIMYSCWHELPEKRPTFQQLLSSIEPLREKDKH
Outline: (§1)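 Single-point screen at 30 µM test compound across a 24-kinase panel in a microfluidic assay format. ATP was set near each enzyme's Km,[ATP]. […] The pan-AGC inhibitor H-89 served as an internal control on every assay plate.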

[2] = target: T2, Serine/threonine-protein kinase D3 (Homo sapiens) (UniProt O94806); assay: Inhibition of PKD3 (unknown origin) at 30 uM by microfluidic mobility shift assay relative to control
T2 sequence (whole entry): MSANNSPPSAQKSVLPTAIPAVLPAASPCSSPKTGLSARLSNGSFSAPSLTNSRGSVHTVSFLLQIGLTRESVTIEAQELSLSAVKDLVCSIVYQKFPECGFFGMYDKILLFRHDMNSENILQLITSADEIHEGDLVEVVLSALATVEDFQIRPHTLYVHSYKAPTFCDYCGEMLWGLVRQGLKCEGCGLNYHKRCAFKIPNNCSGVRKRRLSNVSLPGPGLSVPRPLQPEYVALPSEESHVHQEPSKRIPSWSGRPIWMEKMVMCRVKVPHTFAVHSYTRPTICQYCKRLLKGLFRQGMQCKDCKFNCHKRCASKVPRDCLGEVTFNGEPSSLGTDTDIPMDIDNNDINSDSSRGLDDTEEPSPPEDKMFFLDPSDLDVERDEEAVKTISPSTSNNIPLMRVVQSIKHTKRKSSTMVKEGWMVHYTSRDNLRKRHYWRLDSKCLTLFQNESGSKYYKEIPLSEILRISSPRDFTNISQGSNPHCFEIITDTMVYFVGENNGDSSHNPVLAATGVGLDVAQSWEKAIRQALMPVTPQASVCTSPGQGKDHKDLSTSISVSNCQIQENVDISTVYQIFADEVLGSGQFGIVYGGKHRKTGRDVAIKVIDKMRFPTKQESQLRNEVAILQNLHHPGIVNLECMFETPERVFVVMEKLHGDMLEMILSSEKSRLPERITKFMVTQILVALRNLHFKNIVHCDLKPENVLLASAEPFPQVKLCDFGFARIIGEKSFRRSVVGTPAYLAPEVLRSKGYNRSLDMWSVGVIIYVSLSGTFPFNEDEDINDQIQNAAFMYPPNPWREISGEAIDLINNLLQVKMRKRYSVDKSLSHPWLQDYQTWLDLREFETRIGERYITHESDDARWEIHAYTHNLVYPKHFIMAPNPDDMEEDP
Outline: (§2)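 Single-point screen against a 24-kinase panel in a commercial microfluidic assay format. Compounds were tested at 30 µM, with ATP at approximately the Km,[ATP] of each enzyme. H-89 was included on each assay plate as an internal control.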

[3] = target: Serine/threonine-protein kinase pim-2 (Homo sapiens) (UniProt Q9P1W9); assay: Inhibition of PIM2 (unknown origin) at 30 uM by microfluidic mobility shift assay relative to control; outline: as §1
Serine/threonine-protein kinase pim-2 (Homo sapiens), sequence (Q9P1W9 whole entry, looked up): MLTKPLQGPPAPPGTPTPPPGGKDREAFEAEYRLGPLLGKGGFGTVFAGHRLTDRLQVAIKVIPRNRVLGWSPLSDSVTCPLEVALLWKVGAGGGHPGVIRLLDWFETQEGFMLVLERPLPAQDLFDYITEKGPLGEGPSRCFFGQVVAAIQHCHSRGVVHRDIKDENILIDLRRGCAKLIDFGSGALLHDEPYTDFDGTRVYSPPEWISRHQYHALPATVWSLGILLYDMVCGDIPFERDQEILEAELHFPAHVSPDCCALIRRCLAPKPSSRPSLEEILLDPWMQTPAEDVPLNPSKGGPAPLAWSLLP

[4] = target: Mitogen-activated protein kinase 3 (Homo sapiens, UniProt P27361); assay: Inhibition of MAPK3 (unknown origin) at 30 uM by microfluidic mobility shift assay relative to control; outline: as §1
Mitogen-activated protein kinase 3, sequence (P27361 whole entry): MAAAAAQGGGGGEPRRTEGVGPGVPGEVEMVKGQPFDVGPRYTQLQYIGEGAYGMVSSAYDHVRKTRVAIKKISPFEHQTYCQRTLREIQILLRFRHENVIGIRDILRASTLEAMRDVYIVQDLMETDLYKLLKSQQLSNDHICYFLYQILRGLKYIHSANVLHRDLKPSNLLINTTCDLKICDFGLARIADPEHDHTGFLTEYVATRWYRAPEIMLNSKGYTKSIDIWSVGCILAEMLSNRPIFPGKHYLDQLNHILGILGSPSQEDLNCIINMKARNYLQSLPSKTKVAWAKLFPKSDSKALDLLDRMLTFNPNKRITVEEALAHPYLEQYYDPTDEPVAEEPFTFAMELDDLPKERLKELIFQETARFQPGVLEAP

[5] = target: T3, Protein kinase C epsilon type (Homo sapiens) (UniProt Q02156); assay: Inhibition of PKCepsilon (unknown origin) at 30 uM by microfluidic mobility shift assay relative to control; outline: as §2
T3 sequence (whole entry): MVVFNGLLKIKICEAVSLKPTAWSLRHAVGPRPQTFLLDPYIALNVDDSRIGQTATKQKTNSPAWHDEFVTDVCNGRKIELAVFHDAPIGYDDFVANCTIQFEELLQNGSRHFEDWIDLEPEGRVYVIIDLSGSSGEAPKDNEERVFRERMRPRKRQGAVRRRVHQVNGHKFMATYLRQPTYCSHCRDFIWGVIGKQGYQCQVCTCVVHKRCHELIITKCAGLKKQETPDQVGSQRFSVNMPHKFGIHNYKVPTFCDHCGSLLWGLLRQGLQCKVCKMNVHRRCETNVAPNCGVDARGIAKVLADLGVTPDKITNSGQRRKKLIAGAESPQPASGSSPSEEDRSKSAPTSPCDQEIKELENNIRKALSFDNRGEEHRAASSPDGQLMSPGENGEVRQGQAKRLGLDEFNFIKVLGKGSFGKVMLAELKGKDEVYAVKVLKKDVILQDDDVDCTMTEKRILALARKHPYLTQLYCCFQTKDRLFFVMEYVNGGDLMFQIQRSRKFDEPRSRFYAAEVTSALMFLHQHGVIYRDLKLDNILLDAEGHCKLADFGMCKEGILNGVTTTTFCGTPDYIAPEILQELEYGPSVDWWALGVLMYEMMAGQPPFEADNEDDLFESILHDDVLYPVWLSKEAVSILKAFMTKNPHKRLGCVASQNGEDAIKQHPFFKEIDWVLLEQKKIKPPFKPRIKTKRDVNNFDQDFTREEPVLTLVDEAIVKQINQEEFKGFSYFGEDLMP

[6] = species: Homo sapiens; assay: Inhibition of DYRK1 (unknown origin) at 30 uM by microfluidic mobility shift assay relative to control; outline: as §1
[7] = species: Homo sapiens; assay: Inhibition of CSNK1 (unknown origin) at 30 uM by microfluidic mobility shift assay relative to control; outline: as §1

SMILES	inhibition [1]	inhibition [2]	inhibition [3]	inhibition [4]	inhibition [5]	inhibition [6]	inhibition [7]
c1ccc(C2CCNC3(CCN(c4ncnc5[nH]cnc45)CC3)C2)cc1 (racemic)	0%	53%	4%	13%	66%	8%	11%
c1ccc(CC2CCC3(CCN(c4ncnc5[nH]cnc45)CC3)NC2)cc1 (racemic)	12%	25%	13%	7%	24%	13%	14%
c1ccc(CC2CCNC3(CCN(c4ncnc5[nH]cnc45)CC3)C2)cc1 (racemic)	8%	81%	21%	9%	64%	7%	11%
